# DENV2 CPE – inhibitors of DENV2 cytopathic effect; DENV2-infected cells, cytopathic effect rescue, plate reader; CPE inhibition, % at 9.99 µM; actives 1.7% (n = 350,000); AID 651640; in the data active = CPE inhibition above about 20%, passing the limit was not always enough; tested in BHK-21 cells;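 note: 0% = median of neutral control wells and 100% = median of positive control wells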
# S100A4 MyoIIA – S100A4-myosin IIA interaction inhibition; P26447; S100A4/TAMRA-MyoIIA peptide fluorescence polarization; inhibition, % at 10.7 µM; actives 0.14% (n = 360,000);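 active = mean inhibition of at least 70% across replicates, with every replicate also reaching that level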
# Target sequence (P26447 whole entry, looked up): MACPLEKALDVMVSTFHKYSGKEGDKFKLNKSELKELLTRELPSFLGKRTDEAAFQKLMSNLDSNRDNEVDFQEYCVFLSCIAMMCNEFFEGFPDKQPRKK
#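 Test system: S100A4 monomer protein. Medium: HEPES buffer with Ca2+, pH 7.2. Reagent: fluorescent myosin IIA peptide, 5 nM. Compound dosing: single-point compound testing. Timing: 5 min between mix addition and reading. Benchmarks: DMSO neutral and TFP positive wells.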
# MLL AF4-AF9 inh – inhibitors of human MLL-AF4/AF9 interaction; actives 0.47% (n = 350,000); AlphaScreen, biotin-AF4 peptide binding to FLAG-AF9; inhibition, % at 10 µM;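 active = every replicate reaching a set inhibition limit, whatever the replicate mean, cut at about 25% in these data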;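 note: 0% = plate neutral control median and 100% = total signal loss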
# CaV13 FRET inh – Primary screen for inhibitors of IQ motif and Ca2+-dependent inactivation inhibitor domain binding in CACNA1D, Förster resonance energy transfer in living cells, …. inhibition, % at 12.3 µM. AID 743397. HEK cells, CFP/YFP FRET ICDI-IQ, plate reader, 10 min; percent FRET-ratio fall versus neutral wells. actives 0.098% (n = 340,000);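 active = mean replicate inhibition of at least 30% and at least 1% of replicates passing that level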;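 note: 0% = median of the neutral control wells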
# SIRT5 inh – inhibitors of human sirtuin-5 desuccinylase | AID 652115 | inhibition, % at 15 µM | actives 1.1% (n = 330,000) | Purified SirT5, succinyl-peptide AMC, trypsin-coupled fluorescence | Q9NXA8; in the data active = inhibition above about 15%
# Target sequence (Q9NXA8 whole entry, looked up): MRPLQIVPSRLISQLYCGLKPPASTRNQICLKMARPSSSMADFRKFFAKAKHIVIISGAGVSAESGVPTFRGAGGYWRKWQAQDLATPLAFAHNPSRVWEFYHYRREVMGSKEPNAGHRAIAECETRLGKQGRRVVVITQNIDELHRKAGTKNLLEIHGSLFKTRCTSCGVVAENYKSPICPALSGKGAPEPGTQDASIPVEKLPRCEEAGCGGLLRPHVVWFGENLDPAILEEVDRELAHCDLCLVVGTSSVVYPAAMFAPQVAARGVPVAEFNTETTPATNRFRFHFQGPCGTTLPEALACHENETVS
# Numbers without * were called inactive; / = no result shown. The list is not random: actives were taken first. Their share in the collection is about 2.7%.
SMILES,DENV2 CPE,S100A4 MyoIIA,MLL AF4-AF9 inh,CaV13 FRET inh,SIRT5 inh
CCOC1=C/C(=C/c2c(N)n3nc(CC(=O)N4CCCC4)sc3nc2=O)C=CC1=O,4.5,-2.1,0.9,-13.8,-1.9
O=C(CNCc1ccccn1)Nc1cc(C(F)(F)F)ccc1N1CCOCC1,6.1,-9.5,0.5,-0.9,17.3*
C[C@@H]1CN([C@H](C)CO)C(=O)c2cc(NS(=O)(=O)c3ccc(Cl)cc3)ccc2O[C@H]1CN(C)Cc1ccccc1,-1.6,21.4,-2.5,/,4.4
CC(=O)N1c2ccc(S(=O)(=O)N3CCCC(C(=O)N4CCCC(C)C4)C3)cc2CC1C (configuration not stated),-7.5,3.7,-1.0,-2.2,-0.2
O=C(C[C@H]1CC[C@H](NC(=O)C2CCC2)[C@@H](CO)O1)NC1CCC1,40.5*,11.0,-3.8,/,-2.5
O=S(=O)(c1ccccc1)N1CCCCN2[C@H](CO)[C@@H](c3ccc(C#CC4CCCC4)cc3)[C@H]2C1,2.4,-0.7,0.8,/,0.6
C[C@H]1CN([C@@H](C)CO)S(=O)(=O)c2ccc(-c3cccnc3)cc2O[C@H]1CN(C)C(=O)c1cccc(F)c1,-9.0,-1.9,4.3,/,1.3
COc1ccccc1N1CCN(/N=C\c2sccc2C)CC1,-3.4,1.8,30.4*,-4.2,1.0
Cc1cccc(-c2ccc([C@@H]3[C@@H](CO)N4C(=O)CN(S(=O)(=O)c5cccc(F)c5)C[C@@H]34)cc2)c1,-5.1,9.3,-0.2,/,20.4*
COc1cc(/C=N/NC(=O)c2ccc(NS(=O)(=O)c3cccs3)cc2)cc(OC)c1O,14.3,18.7,2.4,-7.3,5.3
C[C@@H]1CCCCO[C@H](CN(C)S(=O)(=O)c2ccccc2)[C@@H](C)CN([C@@H](C)CO)C(=O)c2cc(NC(=O)CCCN(C)C)ccc2O1,110.6*,-3.8,6.4,/,0.7
O=C(C[C@H]1CC[C@@H]2[C@H](COC[C@@H](O)CN2Cc2ccc3c(c2)OCO3)O1)Nc1ccc(-c2ccccc2)cc1,1.5,5.9,0.9,/,4.4
Oc1ccc(Br)cc1C=Nc1ccc(Cl)cc1,-2.0,-25.6,-2.2,-3.8,0.1
C[C@H]1CN([C@@H](C)CO)C(=O)Cc2cc(NC(=O)Nc3cccc4ccccc34)ccc2O[C@@H]1CN(C)Cc1ccc(Cl)c(Cl)c1,-6.8,-6.7,-0.9,/,15.8*
COc1ccc2c3c(n(C)c2c1)[C@@H](CO)NCC31CCN(Cc2cc(F)ccc2F)CC1,-22.1,5.8,32.5*,/,0.8
C[C@H](NC(=O)c1ncn(Cc2ccccc2)c1C(=O)N[C@@H](C)c1ccccc1)c1ccccc1,75.4*,-3.1,/,-7.8,/
COCCNC(=O)[C@H]1[C@H](CO)[C@H]2Cn3c(cccc3=O)[C@@H]1N2Cc1cc(F)ccc1F,39.8*,1.7,-2.3,/,1.4
CCOc1c2ccc(C(=O)NCCc3ccc(C)cc3)cc2nn1CC,/,-0.7,-17.9,-10.9,-13.4
C[C@@H]1CN([C@@H](C)CO)C(=O)Cc2cc(NS(C)(=O)=O)ccc2O[C@H]1CN(C)Cc1ccc(Oc2ccccc2)cc1,29.8*,19.6,9.9,/,0.9
CN1C(=O)c2cc(NC(=O)c3cccs3)ccc2OC[C@H]2O[C@@H](CC(=O)N3CCOCC3)CC[C@@H]21,-3.9,1.2,/,/,1.3
CO[C@H]1CN(C)C(=O)c2ccc(NC(=O)Nc3cc(F)ccc3F)cc2OC[C@@H](C)N(C(=O)c2ccccn2)C[C@H]1C,37.7*,-4.1,-0.1,/,/
CCC(=O)Nc1ccc2c(c1)C(=O)N(C)C[C@@H](OC)[C@H](C)CN(Cc1ccccc1F)[C@H](C)CO2,1.2,-17.3,7.3,/,1.5
CN1[C@@H]2c3cccc(=O)n3C[C@H]1[C@H](CO)[C@H]2C(=O)NCC1CCCCC1,-1.2,0.0,-1.3,/,4.5
COc1ccc(COC[C@@]23Oc4ccccc4[C@@H](NC(=O)N2C)[C@H]3COC(=O)c2ccc([N+](=O)[O-])cc2)cc1,6.4,3.3,11.0,/,9.6
O=C(CCN1C(=O)/C(=C/c2ccc3c(c2)OCO3)SC1=S)NNC(=O)c1cccnc1,46.7*,-4.3,-1.9,2.5,-1.1
SMILES,DENV2 CPE,S100A4 MyoIIA,MLL AF4-AF9 inh,CaV13 FRET inh,SIRT5 inh
COc1ccc(CN2CCC[C@]3(N[C@H](c4ccc(OC)cc4)[C@@H]4C(=O)N(C)C(=O)[C@@H]43)C2=O)cc1,27.2*,2.5,2.2,-10.1,-6.7
COc1ccc(S(=O)(=O)N(C)C[C@H]2OCCCC[C@@H](C)Oc3ccc(NC(=O)Nc4ccc(C(F)(F)F)cc4)cc3C(=O)N([C@@H](C)CO)C[C@H]2C)cc1,9.0,4.3,-8.7,/,8.4
C[C@@H]1CN([C@@H](C)CO)S(=O)(=O)c2ccc(/C=C/c3ccccc3)cc2O[C@@H]1CN(C)Cc1cncnc1,8.8,6.5,18.8,/,3.4
CN(N=Cc1ccccc1O)C(=O)c1ccccc1N,5.4,0.4,0.2,-12.8,/
O=C(Nc1ccccc1)C1=C[C@H](C2CCCCC2)C[C@H](OCc2ccc(CO)cc2)O1,-1.3,19.7,-1.4,-3.0,5.3
CC(=O)N(C)C[C@H]1Oc2ncc(C#CCC3CCCC3)cc2C(=O)N([C@@H](C)CO)C[C@H]1C,-4.3,2.2,-6.0,/,19.0*
Cc1ccccc1-c1ccc2c(c1)O[C@@H](CN(C)Cc1ccncc1)[C@H](C)CN([C@H](C)CO)S2(=O)=O,-3.0,4.6,12.5,/,5.1
CC1=C(C(=O)N(C)C)CC(CC(=O)NCc2ccco2)C(=O)N1Cc1ccccc1 (configuration not stated),11.6,-3.1,0.9,-3.7,16.0*
C[C@@H]1CN([C@@H](C)CO)C(=O)c2cc(NS(=O)(=O)c3ccc(Cl)cc3)ccc2O[C@@H](C)CCCCO[C@@H]1CN(C)Cc1ccccc1,-6.1,-0.6,1.2,/,18.1*
Cc1ccc(S(=O)(=O)Nc2ccc3c(c2)C(=O)N([C@@H](C)CO)C[C@@H](C)[C@@H](CN(C)S(=O)(=O)c2ccc(Cl)cc2)O3)cc1,5.5,-0.3,4.0,/,19.8*
Cc1noc(C)c1S(=O)(=O)Nc1cccc2c1O[C@H](CN(C)C)[C@H](C)CN([C@@H](C)CO)C2=O,-4.8,2.3,-0.7,/,-1.1
COc1ccc(S(=O)(=O)Nc2ccc3c(c2)C(=O)N([C@@H](C)CO)C[C@H](C)[C@H](CN(C)S(=O)(=O)c2ccccc2)OCCCC[C@@H](C)O3)cc1,8.2,11.0,-1.2,/,15.2*
Cc1cccnc1CN1CCN(C(=O)c2cc(COc3ccc4ncccc4c3)on2)CC1,-0.6,-4.5,-3.0,-3.2,-8.0
C[C@@H]1CN([C@@H](C)CO)S(=O)(=O)c2ccc(C#C[C@@H](C)O)cc2O[C@@H]1CN(C)Cc1ccccc1,-7.5,-11.5,-0.5,/,14.2
OC[C@H]1[C@@H](c2ccc(-c3ccc(F)cc3)cc2)[C@H]2CN(Cc3ccncc3)CCCCN21,28.2*,0.7,9.9,/,0.3
COc1cc(OC)cc(-c2c(-c3cccs3)c3cc(Br)ccc3n2C)c1,-22.6,-0.9,0.5,-9.4,2.9

# Screens (PubChem)
